# ChEMBL document CHEMBL4028833, “Novel non-trimethoxylphenyl piperlongumine derivatives selectively kill cancer cells” (Bioorg Med Chem Lett, 2017)
# Active and inactive are the calls of the source. The rule behind the calls is not given here.
# Columns and labels:
# [1] = tested on: A549; experiment: Antiproliferative activity against human A549 cells after 72 hrs by MTT assay; assay type: functional, cell-based; details: A549, 72 h
# Summary of the method: (§1)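 Cell growth inhibition was read by MTT assay, and IC50 values were reported.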
# [2] = tested on: HCT-116; experiment: Antiproliferative activity against human HCT116 cells after 72 hrs by MTT assay; assay type: functional, cell-based; details: HCT-116, 72 h; summary of the method: as §1
# [3] = tested on: MDA-MB-231; experiment: Antiproliferative activity against human MDA-MB-231 cells after 72 hrs by MTT assay; assay type: functional, cell-based; details: MDA-MB-231, 72 h; summary of the method: as §1
# [4] = tested on: SK-HEP1; experiment: Antiproliferative activity against human SKHEP1 cells after 72 hrs by MTT assay; assay type: functional, cell-based; details: SK-HEP1, 72 h; summary of the method: as §1
# [5] = tested on: U2OS; experiment: Antiproliferative activity against human U2OS cells after 72 hrs by MTT assay; assay type: functional, cell-based; summary of the method: as §1
# [6] = tested on: SAOS-2; experiment: Antiproliferative activity against human Saos2 cells after 72 hrs by MTT assay; assay type: functional, cell-based; details: SAOS-2, 72 h; summary of the method: as §1
# [7] = tested on: WI-38; experiment: Cytotoxicity against human W138 cells after 72 hrs by MTT assay; assay type: cell-based; details: WI-38, 72 h; summary of the method: as §1
# [8] = tested on: HCT-116; experiment: Induction of reactive oxygen species generation in human HCT116 cells at 10 uM after 1 hr by DCFH-DA dye-based fluorescence microscopic analysis; assay type: functional, cell-based
# Summary of the method: (§2)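 ROS was imaged by fluorescence microscopy in HCT-116 and Saos-2 cells after 1 h treatment at 10 μM. DMSO-treated cells served as the control.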
# [9] = tested on: SAOS-2; experiment: Induction of reactive oxygen species generation in human Saos2 cells at 10 uM after 1 hr by DCFH-DA dye-based fluorescence microscopic analysis relative to control; assay type: functional; summary of the method: as §2
# [10] = tested on: HCT-116; experiment: Induction of reactive oxygen species generation in human HCT116 cells at 1 to 10 uM by DCFH-DA dye-based fluorescence microscopic analysis; assay type: functional, cell-based; details: TDE = time-dependent effect
# Summary of the method: (§3)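 Cellular ROS was imaged by fluorescence microscopy in HCT-116 and Saos-2 cells. Cells were treated at 1, 5 and 10 μM for 1 h and 3 h, with a DMSO control.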
# [11] = tested on: SAOS-2; experiment: Induction of reactive oxygen species generation in human Saos2 cells at 1 to 5 uM after 1 to 3 hrs by DCFH-DA dye-based fluorescence microscopic analysis; assay type: functional, cell-based; summary of the method: as §3
# [12] = tested on: SAOS-2; experiment: Induction of reactive oxygen species generation in human Saos2 cells at 1 to 10 uM DCFH-DA dye-based fluorescence microscopic analysis; assay type: functional, cell-based; details: TDE = time-dependent effect; summary of the method: as §3
# [13] = tested on: HCT-116; experiment: Induction of apoptosis in human HCT116 cells at 1 uM after 24 hrs by annexin V-FITC/propidium iodide staining-based flow cytometric method; assay type: functional
# Summary of the method: (§4)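 Apoptosis was scored by fluorescence-activated cell sorting after 24 h treatment of HCT-116 and Saos-2 cells, with DMSO controls. Cell morphology was also examined. The percentage of apoptotic cells was reported at 1 and 5 μM.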
# [14] = tested on: HCT-116; experiment: Induction of apoptosis in human HCT116 cells at 5 uM after 24 hrs by annexin V-FITC/propidium iodide staining-based flow cytometric method; assay type: functional; summary of the method: as §4
# [15] = tested on: SAOS-2; experiment: Induction of apoptosis in human Saos2 cells at 1 uM after 24 hrs by annexin V-FITC/propidium iodide staining-based flow cytometric method; assay type: functional; summary of the method: as §4
# [16] = tested on: SAOS-2; experiment: Induction of apoptosis in human Saos2 cells at 5 uM after 24 hrs by annexin V-FITC/propidium iodide staining-based flow cytometric method; assay type: functional; summary of the method: as §4
# [17] = tested on: HCT-116; experiment: Cell cycle arrest in human HCT116 cells assessed as accumulation at G0/G1 phase after 24 hrs by propidium iodide staining based flow cytometric method; assay type: functional
# [18] = tested on: HCT-116; experiment: Cell cycle arrest in human HCT116 cells assessed as accumulation at S phase 1 to 5 uM after 24 hrs by propidium iodide staining based flow cytometric method; assay type: functional
# [19] = tested on: SAOS-2; experiment: Cell cycle arrest in human Saos2 cells assessed as accumulation at G2/M phase at 1 to 5 uM after 24 hrs by propidium iodide staining based flow cytometric method; assay type: functional
# [20] = tested on: SAOS-2; experiment: Cell cycle arrest in human Saos2 cells assessed as accumulation at S phase at 1 to 5 uM after 24 hrs by propidium iodide staining based flow cytometric method; assay type: functional
# [21] = tested on: HCT-116; experiment: Induction of reactive oxygen species generation in human HCT116 cells at 1 to 5 uM after 1 to 3 hrs by DCFH-DA dye-based fluorescence microscopic analysis; assay type: functional, cell-based; summary of the method: as §3
# [22] = tested on: HCT-116; experiment: Induction of apoptosis in human HCT116 cells after 24 hrs by annexin V-FITC/propidium iodide staining-based flow cytometric method; assay type: functional, cell-based; summary of the method: as §4
# [23] = tested on: SAOS-2; experiment: Induction of apoptosis in human Saos2 cells after 24 hrs by annexin V-FITC/propidium iodide staining-based flow cytometric method; assay type: functional, cell-based; summary of the method: as §4
# [24] = tested on: HCT-116; experiment: Cell cycle arrest in human HCT116 cells assessed as accumulation at G0/G1 phase at 1 to 5 uM after 24 hrs by propidium iodide staining based flow cytometric method; assay type: functional
# [25] = tested on: HCT-116; experiment: Cell cycle arrest in human HCT116 cells accumulation at G0/G1 phase at 1 to 5 uM after 24 hrs by propidium iodide staining based flow cytometric method
IC50 [1],IC50 [2],IC50 [3],IC50 [4],IC50 [5],SMILES,IC50 [6],IC50 [7],Activity [8],other results
18.6 µM,5.89 µM,19.2 µM,13.6 µM,8.6 µM,O=C1C(Cl)=CCCN1C(=O)c1ccco1,3.86 µM,> 100 µM,–,–
8.3 µM,4.49 µM,5.52 µM,1.27 µM,1.47 µM,O=C(/C=C/c1ccco1)N1CCC=C(Cl)C1=O,0.28 µM,> 100 µM,–,–
85.1 µM,64.5 µM,65.1 µM,72.9 µM,68.3 µM,O=C1C(Cl)=CCCN1C(=O)C1CC1c1ccccc1 (stereo unspecified),23.5 µM,> 100 µM,–,–
4.12 µM,1.67 µM,1.67 µM,0.71 µM,1.17 µM,O=C(/C=C/c1ccccc1)N1CCC=C(Cl)C1=O,0.011 µM,84.6 µM,Active,fold change (FC) [9]: 2; Activity [10]: Tde; Activity [11]: Active; Activity [12]: Tde; Activity [13]: 16%; Activity [14]: 17%; Activity [15]: 12.7%; Activity [16]: 21.5%; Activity [17]: Dose-dependent effect; Activity [18]: Active; Activity [19]: inactive; Activity [20]: inactive; Activity [21]: Active; Activity [22]: Dose-dependent effect; Activity [23]: Dose-dependent effect
7.93 µM,0.92 µM,1.73 µM,1.19 µM,1.12 µM,O=C(C#Cc1ccccc1)N1CCC=C(Cl)C1=O,0.42 µM,> 100 µM,inactive,fold change (FC) [9]: 2
> 100 µM,> 100 µM,> 100 µM,> 100 µM,> 100 µM,O=C1C(Cl)=CCCN1C(=O)c1ccncc1,89.9 µM,> 100 µM,–,–
8.64 µM,3.84 µM,4.83 µM,4.83 µM,5.67 µM,O=C1C(Cl)=CCCN1C(=O)c1cccnc1,2.55 µM,31 µM,–,–

# More lines, now with the values behind:
SMILES,IC50 [1],IC50 [2],IC50 [3],IC50 [4],IC50 [5],IC50 [6],IC50 [7],Activity [8],other results
O=C(/C=C/c1cccnc1)N1CCC=C(Cl)C1=O,2.97 µM,2.36 µM,2.97 µM,1.9 µM,1.67 µM,0.53 µM,47 µM,Active,fold change (FC) [9]: 2
O=C(/C=C/C(=O)N1CCC=C(Cl)C1=O)N1CCC=C(Cl)C1=O,8.6 µM,4.2 µM,5.04 µM,3.96 µM,7.29 µM,0.82 µM,89.5 µM,–,–
O=C1C(Br)=CCCN1C(=O)c1cnc2ccccc2c1,> 100 µM,> 100 µM,> 100 µM,75.2 µM,97.5 µM,26.7 µM,> 100 µM,–,–
O=C(/C=C/c1ccoc1)N1CCC=C(Cl)C1=O,11 µM,4.37 µM,4.97 µM,2.78 µM,2.26 µM,1.15 µM,> 100 µM,–,–
COc1cc(/C=C/C(=O)N2CCC=CC2=O)cc(OC)c1OC [PIPLARTINE],6.84 µM,7.34 µM,10.6 µM,13.3 µM,9.49 µM,7.31 µM,> 100 µM,Active,Activity [15]: 26%; Activity [16]: 33%; Activity [18]: Active; Activity [19]: inactive; Activity [20]: inactive; Activity [22]: Dose-dependent effect; Activity [23]: Dose-dependent effect; Activity [24]: Active; Activity [25]: Active
O=C1C(Cl)=CCCN1C(=O)c1cnc2ccccc2c1,10.6 µM,10.2 µM,8.68 µM,3.52 µM,6.63 µM,2.96 µM,> 100 µM,–,–
